Our source for the metabolised, Emax and EC50 values is ChEMBL document CHEMBL2176880 (J Med Chem, 2012).

System in the first data set: not listed separately
The data set can be described thus: Drug metabolism in mouse liver microsomes at 5 uM after 15 mins. The note with it: read-out: Drug metabolism. It is filed as ADME, Microsome.
On to `FC(F)(F)c1c(N2Cc3ccccc3C2)ccn2c(CC3CC3)nnc12`, for which the metabolised at […], 5 µM came to 89%.
In the case of `CCCc1cnc2c(C#N)c(N3CCC(c4ccccc4)CC3)ccn12`, the metabolised at […], 5 µM is 81%.
On to `COCc1nnc2c(C#N)c(N3CCC(c4ccccc4)CC3)ccn12`, for which the metabolised at […], 5 µM came out at 31%.
For the compound `Clc1c(N2CCN(c3ccccc3)CC2)ccn2c(CC3CC3)nnc12`, the metabolised at […], 5 µM turned out to be 53%.
Regarding `N#Cc1c(N2CCC(c3ccccc3)CC2)ccn2c(CC(F)(F)F)cnc12`, the metabolised at […], 5 µM was determined as 41%.
For the compound `FC(F)(F)c1c(N2CCc3ccccc3C2)ccn2c(CC3CC3)nnc12`, the metabolised at […], 5 µM turned out to be 86%.
Still for that read-out and setting: to `FC(F)(F)c1c(N2CCC(c3ccccc3)C2)ccn2c(CC3CC3)nnc12` (racemic) belongs 72%; to `CCCc1nnc2c(C#N)c(N3CCC(c4ccccc4)CC3)ccn12`, 40%; to `CCc1cnc2c(C#N)c(N3CCC(c4ccccc4)CC3)ccn12`, 82%.
Consider `N#Cc1c(N2CCC(c3ccccc3)CC2)ccn2c(CC3CC3)nnc12`, for which the metabolised at […], 5 µM was 25%.
For `FC(F)(F)c1c(N2CCC(c3cccnc3)CC2)ccn2c(CC3CC3)nnc12`, the metabolised at […], 5 µM worked out at 78%.

System in a further data set: not listed separately
In words: Drug metabolism in human liver microsomes at 5 uM after 15 mins. Type of data set: ADME, Microsome. The note with it: read-out: Drug metabolism. The procedure, abridged:
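Compound at 5 μM incubated 15 min with human liver microsomes; read-out is % of compound metabolized. Values are the mean of at least two experiments.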
Turning to `FC(F)(F)c1c(N2Cc3ccccc3C2)ccn2c(CC3CC3)nnc12`, the metabolised at […], 5 µM is 50%.
On to `CCCc1cnc2c(C#N)c(N3CCC(c4ccccc4)CC3)ccn12`, for which the metabolised at […], 5 µM is 74%.
In the case of `COCc1nnc2c(C#N)c(N3CCC(c4ccccc4)CC3)ccn12`, the metabolised at […], 5 µM is 12%.
As to `Clc1c(N2CCN(c3ccccc3)CC2)ccn2c(CC3CC3)nnc12`, the metabolised at […], 5 µM was determined as 62%.
Same read-out and setting: for `N#Cc1c(N2CCC(c3ccccc3)CC2)ccn2c(CC(F)(F)F)cnc12` the value was 24%; for `FC(F)(F)c1c(N2CCc3ccccc3C2)ccn2c(CC3CC3)nnc12`, 52%; for `FC(F)(F)c1c(N2CCC(c3ccccc3)C2)ccn2c(CC3CC3)nnc12` (racemic), 38%.
In the case of `CCCc1nnc2c(C#N)c(N3CCC(c4ccccc4)CC3)ccn12`, the metabolised at […], 5 µM stood at 25%.
Turning to `CCc1cnc2c(C#N)c(N3CCC(c4ccccc4)CC3)ccn12`, the metabolised at […], 5 µM is 74%.
As to `N#Cc1c(N2CCC(c3ccccc3)CC2)ccn2c(CC3CC3)nnc12`, the metabolised at […], 5 µM turned out to be 6%.
As to `FC(F)(F)c1c(N2CCC(c3cccnc3)CC2)ccn2c(CC3CC3)nnc12`, the metabolised at […], 5 µM came out at 31%.

The target in a further data set is T1, Metabotropic glutamate receptor 2 (Homo sapiens, UniProt Q14416). The data set can be described thus: Positive allosteric modulator activity at human mGlu2R expressed in CHO cells incubated for 30 mins by [35S]GTPgammaS binding assay relative to control. Type of data set: functional, cell-based.
Details: not given
Target sequence in this assay (Q14416 19-872 limits assumed): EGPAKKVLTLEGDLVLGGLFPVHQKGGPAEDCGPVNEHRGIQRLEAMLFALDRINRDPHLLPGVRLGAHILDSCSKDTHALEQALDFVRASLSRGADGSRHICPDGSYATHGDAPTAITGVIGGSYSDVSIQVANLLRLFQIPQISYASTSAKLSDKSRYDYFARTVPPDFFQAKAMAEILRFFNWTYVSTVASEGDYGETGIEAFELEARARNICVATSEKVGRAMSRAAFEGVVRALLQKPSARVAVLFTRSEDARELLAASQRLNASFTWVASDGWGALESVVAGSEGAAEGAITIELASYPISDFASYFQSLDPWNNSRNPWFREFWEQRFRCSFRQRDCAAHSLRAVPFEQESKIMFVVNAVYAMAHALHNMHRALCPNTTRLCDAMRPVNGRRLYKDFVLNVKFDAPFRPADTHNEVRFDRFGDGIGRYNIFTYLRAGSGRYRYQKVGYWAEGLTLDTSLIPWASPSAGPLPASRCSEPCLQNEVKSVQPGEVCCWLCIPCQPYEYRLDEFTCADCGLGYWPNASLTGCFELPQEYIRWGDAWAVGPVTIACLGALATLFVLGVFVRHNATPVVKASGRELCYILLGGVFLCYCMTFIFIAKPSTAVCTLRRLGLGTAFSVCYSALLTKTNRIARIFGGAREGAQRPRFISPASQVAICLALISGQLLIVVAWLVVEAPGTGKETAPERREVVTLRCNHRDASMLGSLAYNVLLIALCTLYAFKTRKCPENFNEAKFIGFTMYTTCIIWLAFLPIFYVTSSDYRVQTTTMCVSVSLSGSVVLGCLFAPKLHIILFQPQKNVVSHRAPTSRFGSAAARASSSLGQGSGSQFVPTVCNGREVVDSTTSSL
The compound `FC(F)(F)c1c(N2Cc3ccccc3C2)ccn2c(CC3CC3)nnc12` gave an Emax of 330%.
`CCCc1cnc2c(C#N)c(N3CCC(c4ccccc4)CC3)ccn12` showed an Emax of 254%.
As for `COCc1nnc2c(C#N)c(N3CCC(c4ccccc4)CC3)ccn12`, the Emax is 196%.
`Clc1c(N2CCN(c3ccccc3)CC2)ccn2c(CC3CC3)nnc12` gave an Emax of 308%.
`N#Cc1c(N2CCC(c3ccccc3)CC2)ccn2c(CC(F)(F)F)cnc12` came in with an Emax of 259%.
Turning to `FC(F)(F)c1c(N2CCc3ccccc3C2)ccn2c(CC3CC3)nnc12`, the Emax was 278%.
The compound `FC(F)(F)c1c(N2CCC(c3ccccc3)C2)ccn2c(CC3CC3)nnc12` (racemic) registered an Emax of 175%.
As for `CCCc1nnc2c(C#N)c(N3CCC(c4ccccc4)CC3)ccn12`, the Emax was found to be 272%.
Compound `CC(C)(C)c1nnc2c(C#N)c(N3CCC(c4ccccc4)CC3)ccn12` returned an Emax of 207%.
For the compound `CCc1cnc2c(C#N)c(N3CCC(c4ccccc4)CC3)ccn12`, the Emax is 225%.
The compound `N#Cc1c(N2CCC(c3ccccc3)CC2)ccn2c(CC3CC3)nnc12` registered an Emax of 278%.
`FC(F)(F)c1c(N2CCC(c3cccnc3)CC2)ccn2c(CC3CC3)nnc12` registered an Emax of 268%.

Another data set addresses T1, Metabotropic glutamate receptor 2. In words: Positive allosteric modulator activity at human mGlu2R expressed in CHO cells incubated for 30 mins by [35S]GTPgammaS binding assay. It is filed as functional, cell-based.
Details: not given
Target sequence in this assay (Q14416 whole entry): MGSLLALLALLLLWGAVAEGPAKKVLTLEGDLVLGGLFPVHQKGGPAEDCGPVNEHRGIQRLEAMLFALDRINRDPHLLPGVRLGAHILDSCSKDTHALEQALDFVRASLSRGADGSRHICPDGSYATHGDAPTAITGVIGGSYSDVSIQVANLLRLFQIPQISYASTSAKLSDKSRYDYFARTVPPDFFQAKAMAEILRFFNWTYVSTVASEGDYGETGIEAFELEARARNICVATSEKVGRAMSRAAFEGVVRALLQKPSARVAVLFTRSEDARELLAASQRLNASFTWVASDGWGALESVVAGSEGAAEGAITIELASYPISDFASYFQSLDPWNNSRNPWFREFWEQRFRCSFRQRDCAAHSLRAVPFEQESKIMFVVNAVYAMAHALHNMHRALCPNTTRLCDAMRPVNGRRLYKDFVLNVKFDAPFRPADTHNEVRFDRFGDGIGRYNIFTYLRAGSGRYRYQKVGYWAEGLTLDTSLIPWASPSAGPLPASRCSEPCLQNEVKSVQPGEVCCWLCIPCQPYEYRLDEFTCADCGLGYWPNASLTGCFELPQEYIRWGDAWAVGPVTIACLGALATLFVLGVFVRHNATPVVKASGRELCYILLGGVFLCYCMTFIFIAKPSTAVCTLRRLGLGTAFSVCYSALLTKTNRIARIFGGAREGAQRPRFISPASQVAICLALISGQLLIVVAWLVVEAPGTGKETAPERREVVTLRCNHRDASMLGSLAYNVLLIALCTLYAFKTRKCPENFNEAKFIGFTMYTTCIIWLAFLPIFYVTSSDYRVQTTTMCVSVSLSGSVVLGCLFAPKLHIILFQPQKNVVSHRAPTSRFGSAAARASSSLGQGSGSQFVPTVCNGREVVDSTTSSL
For `FC(F)(F)c1c(N2Cc3ccccc3C2)ccn2c(CC3CC3)nnc12`, a half-maximal effect (EC50) was put at 400 nM.
On the same count and under the same terms, for `COCc1nnc2c(C#N)c(N3CCC(c4ccccc4)CC3)ccn12` the value was 468 nM; for `Clc1c(N2CCN(c3ccccc3)CC2)ccn2c(CC3CC3)nnc12`, 944 nM; for `N#Cc1c(N2CCC(c3ccccc3)CC2)ccn2c(CC(F)(F)F)cnc12`, 125 nM.
The same measure, in the same setting: for `FC(F)(F)c1c(N2CCc3ccccc3C2)ccn2c(CC3CC3)nnc12` the value was 149 nM; for `FC(F)(F)c1c(N2CCC(c3ccccc3)C2)ccn2c(CC3CC3)nnc12` (racemic), 1230 nM; for `CCCc1nnc2c(C#N)c(N3CCC(c4ccccc4)CC3)ccn12`, 299 nM.
As to `CC(C)(C)c1nnc2c(C#N)c(N3CCC(c4ccccc4)CC3)ccn12`, a half-maximal response (EC50) required 1230 nM.
On to `FC(F)(F)c1c(N2CCC(c3cccnc3)CC2)ccn2c(CC3CC3)nnc12`, for which the EC50 was found to be 519 nM.
